Compound activity (PubChem BioAssay)
PAFAH2 inh: inhibitors of human PAFAH2. recombinant PAFAH2, FP-rhodamine activity probe, fluorescence polarization. 340,000 compounds, 0.99% hits. inhibition, % at 3.39 µM. Q99487;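 active = inhibition above the mean over all tested compounds plus 3 SD, cut at about 30% in these data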;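 note: inhibitors block probe labeling of enzyme so polarization drops; 0% = enzyme with DMSO and 100% = wells lacking PAFAH2 protein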
Apaf1 inhib: inhibitors of human Apaf-1 apoptosome; 330,000 compounds, 0.71% hits; O14727; AID 489030; inhibition, % at 20 µM; reconstituted apoptosome caspase-3 activity, DEVD-Rh110 fluorescence; active = inhibition of at least 40% at 20 µM;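 note: plate controls were DMSO wells for no effect and DEVD-CHO caspase inhibitor wells for full effect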
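detection = Rh110 fluorescence intensity | test system = biochemical Apaf-1 apoptosome reconstitution | also added = cytochrome c and DEVD-Rh110 substrate | schedule = 30 min plus 50 min, RT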
PAFAH1B2 inh: PAFAH1B2 (human) inhibition; recombinant PAFAH1B2, FP-rhodamine activity probe, fluorescence polarization; inhibition, % at 3.39 µM; 340,000 compounds, 1.2% hits; P68402;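 active = inhibition above the mean of all tested compounds plus 3 SD, cut at about 24% in these data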;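 note: 0% = enzyme with DMSO and 100% = wells lacking PAFAH1B2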
Target sequence (P68402 whole entry, looked up): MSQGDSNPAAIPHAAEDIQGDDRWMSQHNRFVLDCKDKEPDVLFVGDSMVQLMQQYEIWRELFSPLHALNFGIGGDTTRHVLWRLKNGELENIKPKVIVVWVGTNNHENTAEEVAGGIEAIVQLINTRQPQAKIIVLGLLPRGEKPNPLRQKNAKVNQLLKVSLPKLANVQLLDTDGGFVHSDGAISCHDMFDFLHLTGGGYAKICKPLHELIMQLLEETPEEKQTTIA
PAFAH1B3 inh: inhibitors of human PAFAH1B3; 340,000 compounds, 0.28% hits; Q15102; inhibition, % at 3.39 µM; AID 492972; recombinant PAFAH1B3, FP-rhodamine probe, fluorescence polarization;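 active = inhibition above the screen-wide average of all tested compounds plus 3 SD, cut at about 25% in these data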;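 note: 0% = enzyme with DMSO only and 100% = wells lacking PAFAH1B3 protein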
TDP2 absorb: TDP2 (human) inhibition, absorbance primary screen | inhibition, % at 12.8 µM | O95551 | recombinant TDP2, T5PNP hydrolysis, p-nitrophenol absorbance 415 nm | AID 720702 | 370,000 compounds, 0.34% hits;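 active = inhibition above the mean of all tested compounds plus 3 SD, set per campaign, cut at about 25% in these data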;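 note: 0% = DMSO with enzyme and 100% = buffer with substrate but no TDP2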
Target sequence (O95551 whole entry, looked up): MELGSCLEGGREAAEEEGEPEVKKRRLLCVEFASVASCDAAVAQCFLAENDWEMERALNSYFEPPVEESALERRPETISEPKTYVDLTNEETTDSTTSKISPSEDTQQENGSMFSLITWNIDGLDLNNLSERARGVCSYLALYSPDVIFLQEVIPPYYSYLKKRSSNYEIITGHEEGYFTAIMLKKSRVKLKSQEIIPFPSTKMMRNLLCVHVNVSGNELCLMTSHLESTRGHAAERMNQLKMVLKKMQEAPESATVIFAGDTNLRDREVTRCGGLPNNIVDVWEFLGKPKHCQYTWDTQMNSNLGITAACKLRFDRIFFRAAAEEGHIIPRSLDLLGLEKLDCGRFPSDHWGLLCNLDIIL
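Material: recombinant human TDP2; quantity: TDP2 enzyme at 120 nM final; medium: Tris-HCl pH 7.5 with MgCl2; compound: single concentration, 12.8 µM nominal, with 1% DMSO; incubation: 2 h enzyme incubation at 37 °C; signal: epi absorbance; measure: percent inhibition; benchmarks: high control without enzyme, low control DMSO plus TDP2; repeats: singlicate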
TDP2 confirm: human TDP2 inhibition, confirmation; inhibition, % at 12.8 µM; recombinant human TDP2, absorbance read-out; shares compounds with TDP2 absorb; 1,100 compounds, 22% hits; AID 743263; in the data active = inhibition above about 25%;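 note: 0% = vehicle with enzyme and 100% = no enzyme buffer only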
* = called active by the depositor; nt = not tested or not shown. This is a sample that favours compounds with a hit; in the whole collection about 2.3% have one here.

SMILES | PAFAH2 inh | Apaf1 inhib | PAFAH1B2 inh | PAFAH1B3 inh | TDP2 absorb | TDP2 confirm
Cc1ccccc1N1CC(C(=O)Nc2ccc(S(=O)(=O)N3CCCCC3)cc2)CC1=O (stereo unspecified) | -6.4 | 11.6 | 2.7 | 7.0 | 25.1* | 3.8
COc1ccc(C2=NN(C(=O)CCC(=O)O)C(c3ccc(OC)c(OC)c3)C2)cc1 (stereo unspecified) | -1.6 | -2.3 | -1.3 | 17.5 | 25.2* | 7.7
CCOC(=O)c1c(C)oc2c1cc(NS(=O)(=O)c1ccc(C(=O)O)cc1)c1ccccc12 | 9.6 | 23.3 | 4.1 | 7.5 | 33.8* | 16.1
O=C(Nc1c(-c2ccc3c(c2)OCO3)[nH][nH]c1=O)c1ccccc1 | nt | nt | nt | nt | 68.2* | 70.6*
CC(C)(C)c1ccc(C(=O)NCCCNC(=O)c2ccco2)cc1 | -1.8 | 7.2 | 9.9 | -2.7 | 27.6* | -8.7
CCc1nnc(N/N=C/c2ccccc2Cl)n1N | 10.0 | -23.8 | 1.6 | 2.6 | 60.8* | -2.1
O=C(Nc1c(-c2ccc3c(c2)OCO3)[nH][nH]c1=O)c1cccc(C(F)(F)F)c1 | nt | nt | nt | nt | 54.8* | 8.6
CC(=NN1CCN(c2ccccn2)CC1)c1ccccc1O | nt | nt | nt | nt | -6.6 | nt
COc1ccc(S(=O)(=O)NCCc2c(C)nn(C)c2Oc2ccccc2)cc1 | -1.6 | 8.8 | 4.8 | 3.9 | -7.0 | nt
CCCCCCc1ccc(NC(=O)[C@@H]2CC=C[C@@H]3CCN(Cc4ccccc4)C(=O)[C@@H]32)cc1 | nt | nt | nt | nt | -4.2 | nt
O=C(CCl)Nc1ccc(C(=O)NCC2COc3ccccc3O2)cc1 (stereo unspecified) | nt | nt | nt | nt | -2.0 | nt
C[C@@H]1CCN(C2CC2)S(=O)(=O)c2c(cccc2N2CC[C@@H](N(C)C)C2)O1 | nt | nt | nt | nt | 7.8 | nt
Cc1nnc(N/N=C/c2ccc(Br)cc2)n1N | 1.7 | 2.5 | 0.2 | 3.8 | 73.6* | 6.0
COc1cc(CN2CCN(Cc3cccc(OC)c3OC)CC2)cc(OC)c1 | 3.6 | 7.7 | 4.4 | 9.2 | 25.8* | 6.4
O=C(CNC1CCCCCC1)Nc1ccc(N2CCCC2)cc1 | nt | -23.3 | nt | nt | nt | nt
CCOC(=O)c1cc2c(=Cc3ccc(N(C)C)cc3)c3ccccc3n2[n+]1C | 2.7 | nt | 0.2 | 13.2 | 51.6* | 56.2*
C=CCSc1nnc(COc2ccc(=O)n(-c3ccccc3)n2)n1CC | 3.0 | -9.6 | 3.3 | 3.0 | 24.6* | 5.8
CC(C)(C)OC(=O)NCc1cc(F)ccc1/C=C/S(=O)(=O)NCc1ccc(F)cc1 | nt | nt | nt | nt | -3.3 | nt
Cc1nnc(N/N=C\c2ccc(-c3cccc(C(=O)O)c3)o2)n1N | 0.8 | -0.4 | 0.2 | 11.7 | 59.1* | 7.6
Cc1ccc2c(c1)N(CCCC(=O)NCc1c(F)cccc1F)C(=O)CO2 | nt | nt | nt | nt | -1.2 | nt
COc1cccc(-n2c(=O)c3ccccc3n3c(=S)[nH]nc23)c1 | 1.0 | -14.1 | 7.9 | -5.3 | 68.9* | 3.5
O=C1NC(=O)/C(=C/c2cccc3ccccc23)S1 | -1.6 | 10.7 | 8.3 | 17.6 | 0.8 | nt
COc1ccccc1CCn1cnc(-c2cccc(F)c2)c1C(C)C | nt | nt | nt | nt | -2.6 | nt
c1ccc(-c2cccc(CNc3nc(-c4ccccn4)nnc3-c3ccccc3)c2)cc1 | nt | nt | nt | nt | 0.4 | nt
C=CCn1c(N)c(C(=O)OC(C)CC)c2nc3ccccc3nc21 (stereo unspecified) | -8.3 | nt | -0.6 | 4.6 | 8.8 | nt
SMILES | PAFAH2 inh | Apaf1 inhib | PAFAH1B2 inh | PAFAH1B3 inh | TDP2 absorb | TDP2 confirm
CCc1nnc(N/N=C/c2ccccc2F)n1N | -1.6 | -3.2 | 2.9 | 9.9 | 66.0* | 3.8
CCCCC(=O)Nc1nnc(SCC(=O)NC2CC2)s1 | 4.2 | -4.8 | -1.5 | 12.4 | 39.1* | 2.8
N#Cc1ccccc1S(=O)(=O)N1CCN(CC(O)COc2ccccc2F)CC1 (stereo unspecified) | -0.5 | 5.8 | 2.1 | 4.4 | 28.5* | 8.2
O=C(CNCCN1CCOCC1)Nc1ccccc1Sc1ccccc1 | -8.0 | 0.1 | -0.6 | 11.7 | 27.8* | 13.8
Cc1ccccc1C(OCC(O)CN1CCN(CCO)CC1)c1ccccc1 (stereo unspecified) | 2.3 | -2.8 | 3.9 | 1.1 | 26.6* | 7.4
CCN(C(=O)COC(=O)c1ccc(OC)c(S(=O)(=O)N(C)Cc2ccccc2)c1)C1CCS(=O)(=O)C1 (stereo unspecified) | -2.3 | 6.1 | 0.8 | -3.0 | -7.5 | nt
CC(C)C[C@H]1COc2ccc(Cl)cc2S(=O)(=O)N1Cc1cn(Cc2ccc(C(F)(F)F)cc2)nn1 | nt | nt | nt | nt | -13.8 | nt
COc1ccc(-c2nnc(SCc3c(F)cccc3F)n2N)cc1 | nt | nt | nt | nt | -4.3 | nt
CCOC(=O)c1c(C)oc2c1c(C=NCC1CCCO1)c(O)c1ccccc12 (stereo unspecified) | 12.3 | nt | 3.8 | 12.4 | 28.8* | 11.1
CCC(=O)Nc1nc(C)c(-c2csc(Nc3cccc(C(=O)O)c3)n2)s1 | -2.6 | -9.0 | 2.6 | 8.6 | 19.6 | nt
Cc1nnc(N/N=C/c2ccc(-c3ccc(Br)cc3)o2)n1N | 2.7 | 7.9 | 2.4 | 1.2 | 56.5* | 1.3
CCC(Oc1ccccc1)C(=O)Nc1ccc(C)c(S(=O)(=O)N2CCOCC2)c1 (stereo unspecified) | 6.2 | 1.8 | 2.7 | 0.1 | 28.9* | 4.8
O=S(=O)(Nc1cc2nc3ccccc3nc2n1Cc1ccccc1)c1ccc(Cl)cc1 | 66.4* | nt | 46.8* | 62.6* | 107.2* | 93.3*
O=C(O)Cc1ccc(N2N=C(c3ccccc3)CC2=O)cc1 | nt | nt | nt | nt | 70.7* | 4.7
COc1ccc(C[C@@H]2CN3C(=NC[C@@H]3C)N2C[C@H](C)NC(=O)CCC2CCCCC2)cc1 | 1.5 | 14.5 | 2.2 | 2.4 | 6.1 | nt
O=C(NCCO)Nc1ccc2nsnc2c1 | 5.8 | -1.9 | 4.8 | 3.5 | -7.9 | nt
C=CCN1[C@H](C)COc2cccc(N3CCCC3)c2S1(=O)=O | nt | nt | nt | nt | 10.5 | nt
O=C(CC1CCCC1)N[C@H](C(=O)N1CCC[C@H]1C(=O)NC1CCCC1)c1ccccc1 | nt | nt | nt | nt | 4.0 | nt
C[C@@H]1[C@@H](O)C[C@@]2(CC(=O)c3ccccc3O2)O[C@H]1c1ccccc1 | nt | nt | nt | nt | 2.3 | nt
Cc1nnc(SCC(=O)N(C)Cc2ccccc2)[nH]c1=O | 2.1 | 1.4 | 4.4 | 8.0 | 43.4* | -5.0
CCC(=O)NC(c1cccs1)c1cc([N+](=O)[O-])c2cccnc2c1OC (stereo unspecified) | nt | nt | nt | nt | 69.8* | 18.5
N#CC1=C(N)Oc2n[nH]c(-c3cccnc3)c2C1c1cc(F)ccc1F (stereo unspecified) | -1.4 | 4.0 | 6.9 | 4.5 | 51.5* | -11.6
COc1ccc(OC)c(CN2C(=O)COc3ccccc3C2c2nnnn2C2CCCC2)c1 (stereo unspecified) | nt | nt | nt | nt | 2.1 | nt
CN1CCN(CC(=O)Nc2nc3ccccc3s2)CC1 | 1.1 | 1.4 | 1.9 | 13.7 | 25.1* | 3.0
COCC(=O)N[C@H]1C[C@@H]2O[C@H](CO)CC[C@@H]2O[C@@H]1CCc1ccc(-c2ccccc2)cc1 | nt | nt | nt | nt | 6.6 | nt
Cc1ccc(NC(=O)C2CC3CCC2C3)cc1 (stereo unspecified) | nt | nt | nt | nt | -4.7 | nt
